Activity calls are given as the source filed them. The rule behind the calls is not given here.
Columns and labels:
Mus musculus [1] = assay: Anticonvulsant activity in F1 albino mouse assessed as protection against maximal electroshock-induced seizures at 300 mg/kg, ip after 0.5 hrs; type: functional, organism-based; set-up: dose 300 mg/kg
Procedure, shortened: (§1)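 Male albino F-1 mice (18–25 g), groups of 1–5 (rotorod 2–8). Compound given ip as a suspension in 0.5% methylcellulose at 30, 100 and 300 mg/kg. Seizures by maximal electroshock or subcutaneous pentylenetetrazole; neurotoxicity by rotorod. Read at 0.5 and 4 h, with some at 0.25, 1 and 2 h. Value is the minimum active dose, with protected (or toxic)/tested animals.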

Mus musculus [2] = assay: Neurotoxicity in F1 albino mouse assessed as minimal motor impairment at 300 mg/kg, ip after 1 hr by rotorod test; type: toxicity, organism-based; set-up: dose 300 mg/kg, route intraperitoneal; conditions: in vivo; procedure, shortened: as §1
Rattus norvegicus = species: Rattus norvegicus; assay: Selectivity ratio of Ki for adenosine A1 receptor in rat brain cortical membrane to Ki for adenosine A2A receptor in rat brain striatal membrane; type: cell membranes
Procedure, shortened: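 Ki ratios from radioligand competition binding. Rat A1 used brain cortical membranes and rat A2A used brain striatal membranes. Human A1 and A2A used membranes of CHO cells expressing the receptors. A1 radioligand [³H]CCPA; A2A radioligand [³H]MSX-2. Potent compounds were tested at 6–7 concentrations spanning 3 orders of magnitude.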

Mus musculus [3] = assay: Neurotoxicity in F1 albino mouse assessed as minimal motor impairment at 300 mg/kg, ip after 0.25 hrs by rotorod test; type: toxicity, organism-based; set-up: dose 300 mg/kg, route intraperitoneal; conditions: in vivo; procedure, shortened: as §1
Mus musculus [4] = assay: Neurotoxicity in F1 albino mouse assessed as minimal motor impairment at 300 mg/kg, ip after 4 hrs by rotorod test; type: toxicity, organism-based; set-up: dose 300 mg/kg, route intraperitoneal; conditions: in vivo; procedure, shortened: as §1
Mus musculus [5] = assay: Neurotoxicity in F1 albino mouse assessed as minimal motor impairment at 300 mg/kg, ip after 0.5 hrs by rotorod test; type: toxicity, organism-based; set-up: dose 300 mg/kg, route intraperitoneal; conditions: in vivo; procedure, shortened: as §1
Mus musculus [6] = assay: Anticonvulsant activity in F1 albino mouse assessed as protection against maximal electroshock-induced seizures at 300 mg/kg, ip after 4 hrs; type: functional, organism-based; set-up: dose 300 mg/kg; procedure, shortened: as §1
Mus musculus [7] = assay: Anticonvulsant activity in F1 albino mouse assessed as protection against subcutaneous pentylenetetrazole-induced seizures at 300 mg/kg, ip after 0.25 hrs; type: functional, organism-based; set-up: dose 300 mg/kg; procedure, shortened: as §1
Mus musculus [8] = assay: Anticonvulsant activity in F1 albino mouse assessed as protection against subcutaneous pentylenetetrazole-induced seizures at 300 mg/kg, ip after 1 hr; type: functional, organism-based; set-up: dose 300 mg/kg; procedure, shortened: as §1
Adenosine receptor A1 = target: T1, Adenosine receptor A1 (Rattus norvegicus, UniProt P25099); assay: Displacement of [3H]CCPA from adenosine A1 receptor in rat brain cortical membrane; type: cell membranes
T1 sequence (P25099 whole entry): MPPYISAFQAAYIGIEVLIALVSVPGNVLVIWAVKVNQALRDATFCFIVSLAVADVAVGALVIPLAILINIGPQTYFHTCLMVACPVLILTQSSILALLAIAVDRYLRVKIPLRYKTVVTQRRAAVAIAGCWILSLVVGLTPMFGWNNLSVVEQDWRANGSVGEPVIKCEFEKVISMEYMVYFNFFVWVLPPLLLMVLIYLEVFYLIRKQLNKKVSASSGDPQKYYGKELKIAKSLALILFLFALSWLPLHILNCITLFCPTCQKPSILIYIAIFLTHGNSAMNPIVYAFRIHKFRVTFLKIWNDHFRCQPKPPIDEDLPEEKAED

Mus musculus [9] = assay: Anticonvulsant activity in F1 albino mouse assessed as protection against subcutaneous pentylenetetrazole-induced seizures at 300 mg/kg, ip after 4 hrs; type: functional, organism-based; set-up: dose 300 mg/kg; procedure, shortened: as §1
Adenosine receptor A2a = Adenosine receptor A2a (Rattus norvegicus, UniProt P30543); assay: Displacement of [3H]MSX-2 from adenosine A2A receptor in rat brain striatal membrane; type: cell membranes
Sequence of Adenosine receptor A2a (P30543 whole entry): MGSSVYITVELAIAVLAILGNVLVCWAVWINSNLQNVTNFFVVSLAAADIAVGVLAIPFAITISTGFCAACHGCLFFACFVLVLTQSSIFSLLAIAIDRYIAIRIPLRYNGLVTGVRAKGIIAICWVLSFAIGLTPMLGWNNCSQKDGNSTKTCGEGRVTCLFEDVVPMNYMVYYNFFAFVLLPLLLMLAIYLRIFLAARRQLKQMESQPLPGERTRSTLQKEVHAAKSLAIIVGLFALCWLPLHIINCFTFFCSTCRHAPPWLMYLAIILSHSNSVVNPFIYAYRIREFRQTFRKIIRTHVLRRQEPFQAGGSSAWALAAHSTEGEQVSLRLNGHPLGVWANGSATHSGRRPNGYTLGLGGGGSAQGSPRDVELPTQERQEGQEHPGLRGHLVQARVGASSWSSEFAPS

Mus musculus [10] = assay: Anticonvulsant activity in F1 albino mouse assessed as protection against subcutaneous pentylenetetrazole-induced seizures at 300 mg/kg, ip after 0.5 hrs; type: functional, organism-based; set-up: dose 300 mg/kg; procedure, shortened: as §1
Mus musculus [11] = assay: Anticonvulsant activity in F1 albino mouse assessed as protection against maximal electroshock-induced seizures at 300 mg/kg, ip after 1 hr; type: functional, organism-based; set-up: dose 300 mg/kg; procedure, shortened: as §1
Mus musculus [12] = assay: Anticonvulsant activity in F1 albino mouse assessed as protection against maximal electroshock-induced seizures at 300 mg/kg, ip after 0.25 hrs; type: functional, organism-based; set-up: dose 300 mg/kg; procedure, shortened: as §1
[13] = target: T2, Adenosine receptor A1 (Rattus norvegicus) (UniProt P25099); assay: Displacement of [3H]CCPA from adenosine A1 receptor in rat brain cortical membrane at 25 uM; type: cell membranes
T2 sequence (whole entry): T1 sequence (P25099 whole entry)

Row | Structure (SMILES) | Ratio Ki (Rattus norvegicus) | Ki (Adenosine receptor A1) | Ki (Adenosine receptor A2a) | inhibition [13] | Activity (Mus musculus [1]) | Activity (Mus musculus [2]) | Activity (Mus musculus [3]) | Activity (Mus musculus [4]) | Activity (Mus musculus [5]) | Activity (Mus musculus [6]) | Activity (Mus musculus [7]) | Activity (Mus musculus [8]) | Activity (Mus musculus [9]) | Activity (Mus musculus [10]) | Activity (Mus musculus [11]) | Activity (Mus musculus [12])
1 | Cn1c(=O)c2c(nc3n2CCCN3C2CC2)n(C)c1=O | 20 | ≥ 25000 nM | 1240 nM | 43% | inactive | Non-toxic | Non-toxic | Non-toxic | Toxic | inactive | inactive | inactive | inactive | inactive | inactive | inactive
2 | Cn1c(=O)c2c(nc3n2CCN3C2CCCC2)n(C)c1=O | 8 | 25000 nM | 3100 nM | 50% | inactive | Non-toxic | Non-toxic | Non-toxic | Toxic | inactive | inactive | inactive | inactive | Active | inactive | inactive
3 | CC1CCCCC1N1CCCCn2c1nc1c2c(=O)n(C)c(=O)n1C (mixture of isomers) | > 7 | > 25000 nM | 3460 nM | 27% | inactive | Non-toxic | Non-toxic | Non-toxic | Non-toxic | inactive | inactive | inactive | inactive | Active | inactive | inactive
4 | CC1CCCCC1N1CCCn2c1nc1c2c(=O)n(C)c(=O)n1C (mixture of isomers) | > 23 | > 25000 nM | 1080 nM | 31% | inactive | Non-toxic | Non-toxic | Non-toxic | Non-toxic | inactive | inactive | inactive | inactive | inactive | inactive | inactive
5 | Cn1c(=O)c2c(nc3n2CCN3CC2CCCCC2)n(C)c1=O | > 13 | ≥ 25000 nM | 2000 nM | 41% | inactive | Non-toxic | Non-toxic | Non-toxic | Non-toxic | inactive | inactive | inactive | inactive | inactive | inactive | inactive

Stronger by Ki (Adenosine receptor A1), values ahead:

Row | Ratio Ki (Rattus norvegicus) | Ki (Adenosine receptor A1) | Ki (Adenosine receptor A2a) | inhibition [13] | Structure (SMILES) | Activity (Mus musculus [1]) | Activity (Mus musculus [2]) | Activity (Mus musculus [3]) | Activity (Mus musculus [4]) | Activity (Mus musculus [5]) | Activity (Mus musculus [6]) | Activity (Mus musculus [7]) | Activity (Mus musculus [8]) | Activity (Mus musculus [9]) | Activity (Mus musculus [10]) | Activity (Mus musculus [11]) | Activity (Mus musculus [12])
6 | 6 | 7890 nM | 1300 nM |  | C[C@H](C1CCCCC1)N1CCCn2c1nc1c2c(=O)n(C)c(=O)n1C | inactive | Non-toxic | Non-toxic | Non-toxic | Non-toxic | inactive | inactive | inactive | inactive | inactive | inactive | inactive
7 | 6 | 7580 nM | 1240 nM |  | CC(C1CCCCC1)N1CCCn2c1nc1c2c(=O)n(C)c(=O)n1C (racemic) | inactive | Non-toxic | Non-toxic | Non-toxic | Non-toxic | inactive | inactive | inactive | inactive | inactive | inactive | inactive
8 | 4 | 5060 nM | 1380 nM |  | Cn1c(=O)c2c(nc3n2CCCCN3C2CCCC2)n(C)c1=O | inactive | Non-toxic | Non-toxic | Non-toxic | Non-toxic | inactive | inactive | inactive | inactive | inactive | inactive | inactive
9 | 1 | 2450 nM | 2020 nM |  | Cn1c(=O)c2c(nc3n2CCN3CCC2=CCCCC2)n(C)c1=O | inactive | Non-toxic | Non-toxic | Toxic | Non-toxic | inactive | inactive | inactive | inactive | inactive | inactive | inactive
10 | 1 | 2130 nM | 2960 nM |  | Cn1c(=O)c2c(nc3n2CCCCN3C2CCCCC2)n(C)c1=O | inactive | Non-toxic | Non-toxic | Non-toxic | Non-toxic | inactive | inactive | inactive | inactive | inactive | inactive | inactive

Source: ChEMBL document CHEMBL2150901, “Synthesis and biological activity of tricyclic cycloalkylimidazo-, pyrimido- and diazepinopurinediones” (Eur J Med Chem, 2011)
